# Data as given in ChEMBL document CHEMBL3044924, “Design, synthesis, and insecticidal activities of phthalamides containing a hydrazone substructure” (2010).
# The source made the active and inactive calls. No cut-off for these calls is given here.
# Key:
# Myzus persicae [1] = assay: Stomach toxicity in adult Myzus persicae (green peach aphid) in compound treated cabbage leaves assessed as mortality at 600 mg/L at 25 degC and 85% RH for 24 hr; format: functional, organism-based
# Plutella xylostella = assay: Larvicidal activity against second instar Plutella xylostella (diamondback moth) in compound treated cabbage leaves assessed as mortality at 600 mg/L measured after 3 days; format: functional; conditions: 72 h
# Outline: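 Lab-reared field-collected stock (Haidian, Beijing), second-instar larvae. Leaf-dip assay: 2.0 cm cabbage leaf disks dipped 5 s in test solution, air-dried, then placed in a 6.0 cm tube lined with filter paper. Larvae added within 10 s. Mortality (%) scored 3 days after treatment, two replicates.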
# Myzus persicae [2] = assay: Insecticidal activity against adult Myzus persicae (green peach aphid) in compound treated cabbage leaves assessed as mortality at 25 degC and 85% RH for 24 hr; format: functional
# Myzus persicae [3] = assay: Insecticidal activity against adult Myzus persicae (green peach aphid) in compound treated cabbage leaves assessed as mortality at 12.5 mg/L at 25 degC and 85% RH for 24 hr; format: functional
# Outline: (§1)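 Aphids exposed to treated leaf at 200, 50 and 12.5 mg/L. Mortality corrected for untreated controls with Abbott's formula.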
# Myzus persicae [4] = assay: Insecticidal activity against adult Myzus persicae (green peach aphid) in compound treated cabbage leaves assessed as mortality at 200 mg/L at 25 degC and 85% RH for 24 hr; format: functional; outline: as §1
# Myzus persicae [5] = assay: Insecticidal activity against adult Myzus persicae (green peach aphid) in compound treated cabbage leaves assessed as mortality at 50 mg/L at 25 degC and 85% RH for 24 hr; format: functional; outline: as §1
# Myzus persicae [6] = assay: Insecticidal activity against adult Myzus persicae (green peach aphid) in compound treated cabbage leaves assessed as mortality at 600 mg/L at 25 degC and 85% RH for 24 hr; format: functional
Structure (SMILES),Activity (Myzus persicae [1]),mortality at 600 µg/mL (Plutella xylostella) [%],LC50 (Myzus persicae [2]) [µg/mL],mortality at 12.5 µg/mL (Myzus persicae [3]) [%],mortality at 200 µg/mL (Myzus persicae [4]) [%],mortality at 50 µg/mL (Myzus persicae [5]) [%],mortality at 600 µg/mL (Myzus persicae [6]) [%]
Cc1nn(-c2ccccc2)c(Cl)c1C=NNC(=O)c1cc(Cl)ccc1C(=O)NC1CCCCC1,Active,66.7,266,16.7,9.5,9.1,91.9
Cc1ccsc1C=NNC(=O)c1cc(Cl)ccc1C(=O)NC1CCCCC1,Active,11.1,58.9,22.4,45.2,41.7,90.6
O=C(NN=Cc1ccco1)c1cc(Cl)ccc1C(=O)NC1CCCCC1,Active,33.3,221,8.2,15.7,20,100
O=C(NN=Cc1ccc(O)cc1)c1cc(Cl)ccc1C(=O)NC1CCCCC1,Active,55.6,244,25.7,24.6,19.4,92.6
O=C(NN=Cc1ccccc1F)c1cc(Cl)ccc1C(=O)NC1CCCCC1,Active,33.3,276,5.9,23.8,8.3,90.2
Cc1ccc(C=NNC(=O)c2cc(Cl)ccc2C(=O)NC(C)C)o1,Active,44.4,122,13.8,50,16.9,96.4
Cc1ccc(C=NNC(=O)c2cc(Cl)ccc2C(=O)NC(C)C)s1,Active,55.6,76.2,29.3,52.3,32.7,100
Cc1cc(C(F)(C(F)(F)F)C(F)(F)F)ccc1NC(=O)c1cccc(I)c1C(=O)NC(C)(C)CS(C)(=O)=O [FLUBENDIAMIDE],,,184,,,,
CC(C)NC(=O)c1ccc(Cl)cc1C(=O)NN=Cc1cccs1,Active,0,70.5,24,45.5,30.3,98.7
CCCCNC(=O)c1ccc(Cl)cc1C(=O)NN=Cc1ccco1,Active,44.4,234,0,20,11.7,100
O=C(NN=Cc1cccs1)c1cc(Cl)ccc1C(=O)NC1CCCCC1,Active,33.3,113,19.6,37.8,13.5,98.8
Cc1ccsc1C=NNC(=O)c1cc(Cl)ccc1C(=O)NC(C)C,Active,44.4,124,16.3,56.1,25.5,90.6
CCCCNC(=O)c1ccc(Cl)cc1C(=O)NN=Cc1ccc(F)cc1,Active,33.3,310,19,20,18.6,97.7
CCCCNC(=O)c1ccc(Cl)cc1C(=O)NN=Cc1ccccc1F,Active,22.2,122,9.7,39.6,34,94.6
CC(C)NC(=O)c1ccc(Cl)cc1C(=O)NN=Cc1ccccc1Cl,Active,33.3,171,16.3,28.2,12.5,92.9
CC(C)NC(=O)c1ccc(Cl)cc1C(=O)NN=Cc1ccco1,Active,44.4,161,18.6,29.3,25.4,100
O=C(NN=Cc1ccccc1Cl)c1cc(Cl)ccc1C(=O)NC1CCCCC1,Active,66.7,148,26.2,41.3,28,100
CCCCNC(=O)c1ccc(Cl)cc1C(=O)NN=Cc1cccs1,Active,44.4,124,9.4,35.7,23.3,98.6
CC(C)NC(=O)c1ccc(Cl)cc1C(=O)NN=Cc1ccc(F)cc1,Active,100,68.1,21.9,57.8,52.8,91.3
CC(C)NC(=O)c1ccc(Cl)cc1C(=O)NN=Cc1ccc(O)cc1,Active,55.6,129,5.4,55.6,16.9,100
Cc1ccc(C=NNC(=O)c2cc(Cl)ccc2C(=O)NC2CCCCC2)o1,Active,33.3,271,0,16,7.3,93
CCCCNC(=O)c1ccc(Cl)cc1C(=O)NN=Cc1ccc(C(F)(F)F)cc1,Active,33.3,130,12.5,49.3,22.9,96.6
